Published values pooled from the literature.
Target: Adenosine receptor A1 (ADORA1, Homo sapiens, UniProt P30542)
Sequence (P30542 1-326, as in one of the studies): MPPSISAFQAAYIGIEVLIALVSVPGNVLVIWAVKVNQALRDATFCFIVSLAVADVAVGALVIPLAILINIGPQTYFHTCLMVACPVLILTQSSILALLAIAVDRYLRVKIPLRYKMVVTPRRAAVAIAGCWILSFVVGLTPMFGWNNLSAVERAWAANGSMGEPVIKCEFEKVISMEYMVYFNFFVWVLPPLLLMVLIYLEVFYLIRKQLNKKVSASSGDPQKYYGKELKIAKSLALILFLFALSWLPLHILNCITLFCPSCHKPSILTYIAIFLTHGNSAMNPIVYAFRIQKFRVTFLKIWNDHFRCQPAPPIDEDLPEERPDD

Structure (SMILES)	observed	method	tested at	inhibition [%]
CSC[C@@]12C[C@@H]1[C@@H](n1cnc3c(NC(C4CCCC4)C4CCCC4)nc(SC)nc31)[C@H](O)[C@@H]2O	ligand displacement	radioligand	10 µM	15
CN(CCN1CCC(OC(=O)Nc2ccccc2-c2ccccc2)CC1)C(=O)c1ccc(CN2CCC(C(N)=O)CC2)cc1	ligand displacement	radioligand	1 µM	0
CCSC[C@@]12C[C@@H]1[C@@H](n1cnc3c(NC(C4CCCC4)C4CCCC4)nc(Cl)nc31)[C@H](O)[C@@H]2O	ligand displacement	radioligand	10 µM	54
COc1ccc(S(=O)(=O)N2CCCCC2)cc1C	ligand displacement	radioligand	10 µM	< 30
COc1ccc(SC[C@@]23C[C@@H]2[C@@H](n2cnc4c(NC(C5CCCC5)C5CCCC5)nc(Cl)nc42)[C@H](O)[C@@H]3O)cc1OC	ligand displacement	radioligand	10 µM	39
CC(C)N1CCC[C@H]1CNC(=O)c1cn(C2CCCC2)c(=O)c2c1c1ccccc1n2C	ligand displacement	radioligand	10 µM	-1
CCN(CC)CCCC[C@H](NC(=O)[C@H](CC(C)C)NC(=O)[C@H](C)NC(=O)[C@H](Cc1ccccc1)NC(=O)c1ccc(C(C)(C)C)cc1)C(=O)N[C@@H](CO)C(=O)OC	ligand displacement	radioligand	10 µM	4
c1ccc(C(NCCNC(c2ccccc2)c2ccccc2)c2ccccc2)cc1	cell-free assay		10 µM	30
COCc1c(-c2cc3cc(C)cc(OC)c3s2)c2c(N)ncnn2c1CN1CCNC(=O)C1	ligand displacement	radioligand	10 µM	16
C[C@H](C(=O)N[C@H]1COc2ccccc2[C@@H]1S(C)(=O)=O)c1ccc(F)cc1	cell-free assay		10 µM	1
O=C(Nc1cccnn1)N1CCN([C@@H]2CCOc3cc(C(F)(F)F)ccc32)CC1	cell-free assay		20 µM	17
